# Legend:
# Rattus norvegicus [1] = experiment: Biodistribution of [18F]AFP in rat hippocampus at 120 min postinjection in vivo; format: ADME, organism-based; details: 2 h
# Rattus norvegicus [2] = experiment: Biodistribution of [18F]AFP in rat cerebellum at 60 min postinjection in vivo; format: ADME, organism-based; details: 1 h
# Rattus norvegicus [3] = experiment: Biodistribution of [18F]AFP in rat blood at 60 min postinjection in vivo; format: ADME, organism-based; details: 1 h
# Rattus norvegicus [4] = experiment: Biodistribution of [18F]AFP in rat cerebellum at 90 min postinjection in vivo; format: ADME, organism-based; details: 1.5 h
# Rattus norvegicus [5] = experiment: Biodistribution of [18F]AFP in rat hypothalamus at 120 min postinjection in vivo; format: ADME, organism-based; details: 2 h
# Rattus norvegicus [6] = experiment: Biodistribution of [18F]AFP in rat frontal cortex at 90 min postinjection in vivo; format: ADME, organism-based; details: 1.5 h
# Rattus norvegicus [7] = species: Rattus norvegicus; experiment: Specific binding of [18F]-AFA in frontal cortex of rat pretreated with compound 7f; n=3; format: functional
# Rattus norvegicus [8] = experiment: Biodistribution of [18F]AFP in rat blood at 90 min postinjection in vivo; format: ADME, organism-based; details: 1.5 h
# Rattus norvegicus [9] = species: Rattus norvegicus; experiment: Specific binding of [18F]AFA in hippocampus of rat pretreated with compound 7f; n=3; format: functional
# Rattus norvegicus [10] = experiment: Biodistribution of [18F]-AFP in rat cerebellum at 30 min postinjection in vivo; format: ADME, organism-based; details: 0.5 h
# Outline: (§1)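 Male Sprague-Dawley rats, three per time point, received the F-18 radioligand in saline (~20 µCi per rat at injection) by tail vein. Under CO2 anesthesia they were decapitated at 10, 30, 60, 90 or 120 min. Blood and dissected brain regions were weighed and gamma counted. Activity was decay-corrected, and injected dose was corrected for tail residual activity. Uptake was expressed as %ID/g versus injectate standards, mean ± SD.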
# Rattus norvegicus [11] = experiment: Biodistribution of [18F]AFP in rat thalamus at 90 min postinjection in vivo; format: ADME, organism-based; details: 1.5 h
# Rattus norvegicus [12] = experiment: Biodistribution of [18F]AFP in rat frontal cortex at 120 min postinjection in vivo; format: ADME, organism-based; details: 2 h
# Rattus norvegicus [13] = species: Rattus norvegicus; experiment: Specific binding of [18F]AFA in striatum of rat pretreated with compound 7f; n=3; format: functional
# Rattus norvegicus [14] = experiment: Biodistribution of [18F]AFP in rat frontal cortex at 10 min postinjection in vivo; format: ADME, organism-based
# Rattus norvegicus [15] = species: Rattus norvegicus; experiment: Specific binding of [18F]AFA in hypothalamus of rat pretreated with compound 7f; n=3; format: functional
# Rattus norvegicus [16] = experiment: Biodistribution of [18F]-AFP in rat hippocampus at 10 min postinjection in vivo; format: ADME, organism-based; outline: as §1
# Rattus norvegicus [17] = experiment: Biodistribution of [18F]AFP in rat thalamus at 30 min postinjection in vivo; format: ADME, organism-based; details: 0.5 h
# Rattus norvegicus [18] = experiment: Biodistribution of [18F]AFP in rat hippocampus at 30 min postinjection in vivo; format: ADME, organism-based; details: 0.5 h
# Rattus norvegicus [19] = experiment: Biodistribution of [18F]AFP in rat thalamus at 60 min postinjection in vivo; format: ADME, organism-based; details: 1 h
# Rattus norvegicus [20] = experiment: Biodistribution of [18F]AFP in rat thalamus at 120 min postinjection in vivo; format: ADME, organism-based; details: 2 h
# Rattus norvegicus [21] = experiment: Biodistribution of [18F]-AFP in rat blood at 120 min postinjection in vivo; format: ADME, organism-based; details: 2 h; outline: as §1
# Rattus norvegicus [22] = experiment: Biodistribution of [18F]-AFP in rat hippocampus at 60 min postinjection in vivo; format: ADME, organism-based; details: 1 h; outline: as §1
# Rattus norvegicus [23] = experiment: Biodistribution of [18F]AFP in rat hypothalamus at 10 min postinjection in vivo; format: ADME, organism-based
# Rattus norvegicus [24] = experiment: Biodistribution of [18F]-AFP in rat frontal cortex at 60 min postinjection in vivo; format: ADME, organism-based; details: 1 h; outline: as §1
# Rattus norvegicus [25] = experiment: Biodistribution of [18F]AFP in rat cerebellum at 120 min postinjection in vivo; format: ADME, organism-based; details: 2 h
# Rattus norvegicus [26] = experiment: Biodistribution of [18F]AFP in rat thalamus at 10 min postinjection in vivo; format: ADME, organism-based
# Rattus norvegicus [27] = experiment: Biodistribution of [18F]-AFP in rat frontal cortex at 30 min postinjection in vivo; format: ADME, organism-based; details: 0.5 h; outline: as §1
# Rattus norvegicus [28] = experiment: Biodistribution of [18F]AFP in rat blood at 30 min postinjection in vivo; format: ADME, organism-based; details: 0.5 h
# Rattus norvegicus [29] = experiment: Biodistribution of [18F]AFP in rat hypothalamus at 60 min postinjection in vivo; format: ADME, organism-based; details: 1 h
# Rattus norvegicus [30] = experiment: Biodistribution of [18F]-AFP in rat cerebellum at 10 min postinjection in vivo; format: ADME, organism-based; outline: as §1
# Rattus norvegicus [31] = experiment: Biodistribution of [18F]AFP in rat striatum at 120 min postinjection in vivo; format: ADME, organism-based; details: 2 h
# Rattus norvegicus [32] = experiment: Biodistribution of [18F]AFP in rat striatum at 90 min postinjection in vivo; format: ADME, organism-based; details: 1.5 h
# Rattus norvegicus [33] = experiment: Biodistribution of [18F]AFP in rat striatum at 30 min postinjection in vivo; format: ADME, organism-based; details: 0.5 h
# Rattus norvegicus [34] = species: Rattus norvegicus; experiment: Specific binding of [18F]AFA in thalamus of rat pretreated with compound 7f; n=3; format: functional
# Rattus norvegicus [35] = experiment: Biodistribution of [18F]AFP in rat hypothalamus at 90 min postinjection in vivo; format: ADME, organism-based; details: 1.5 h
# Rattus norvegicus [36] = experiment: Biodistribution of [18F]AFP in rat hypothalamus at 30 min postinjection in vivo; format: ADME, organism-based; details: 0.5 h
# Rattus norvegicus [37] = experiment: Biodistribution of [18F]AFP in rat striatum 60 min postinjection in vivo; format: ADME, organism-based; details: 1 h
# Rattus norvegicus [38] = experiment: Biodistribution of [18F]AFP in rat hippocampus at 90 min postinjection in vivo; format: ADME, organism-based; details: 1.5 h
# Rattus norvegicus [39] = experiment: Biodistribution of [18F]AFP in rat striatum at 10 min postinjection in vivo; format: ADME, organism-based
# Rattus norvegicus [40] = experiment: Biodistribution of [18F]AFP in rat blood at 10 min postinjection in vivo; format: ADME, organism-based
smiles,measurement,setting,value
CN(C)Cc1ccccc1Sc1ccc(CCC[18F])cc1N,Biodistribution,Rattus norvegicus [1],0.08 %ID/g
same,Biodistribution,Rattus norvegicus [2],0.07 %ID/g
same,Biodistribution,Rattus norvegicus [3],0.14 %ID/g
same,Biodistribution,Rattus norvegicus [4],0.03 %ID/g
same,Biodistribution,Rattus norvegicus [5],0.1 %ID/g
same,Biodistribution,Rattus norvegicus [6],0.05 %ID/g
same,Specific binding,Rattus norvegicus [7],0.05 %ID/g
same,Biodistribution,Rattus norvegicus [8],0.08 %ID/g
same,Specific binding,Rattus norvegicus [9],0.03 %ID/g
same,Biodistribution,Rattus norvegicus [10],0.14 %ID/g
same,Biodistribution,Rattus norvegicus [11],0.1 %ID/g
same,Biodistribution,Rattus norvegicus [12],0.08 %ID/g
same,Specific binding,Rattus norvegicus [13],0.07 %ID/g
same,Biodistribution,Rattus norvegicus [14],0.47 %ID/g
same,Specific binding,Rattus norvegicus [15],0.26 %ID/g
same,Biodistribution,Rattus norvegicus [16],0.36 %ID/g
same,Biodistribution,Rattus norvegicus [17],0.28 %ID/g
same,Biodistribution,Rattus norvegicus [18],0.19 %ID/g
same,Biodistribution,Rattus norvegicus [19],0.16 %ID/g
same,Biodistribution,Rattus norvegicus [20],0.1 %ID/g
same,Biodistribution,Rattus norvegicus [21],0.04 %ID/g
same,Biodistribution,Rattus norvegicus [22],0.13 %ID/g
same,Biodistribution,Rattus norvegicus [23],0.42 %ID/g
same,Biodistribution,Rattus norvegicus [24],0.12 %ID/g
same,Biodistribution,Rattus norvegicus [25],0.03 %ID/g
same,Biodistribution,Rattus norvegicus [26],0.44 %ID/g
same,Biodistribution,Rattus norvegicus [27],0.21 %ID/g
same,Biodistribution,Rattus norvegicus [28],0.15 %ID/g
same,Biodistribution,Rattus norvegicus [29],0.13 %ID/g
same,Biodistribution,Rattus norvegicus [30],0.31 %ID/g
same,Biodistribution,Rattus norvegicus [31],0.08 %ID/g
same,Biodistribution,Rattus norvegicus [32],0.08 %ID/g
same,Biodistribution,Rattus norvegicus [33],0.21 %ID/g
same,Specific binding,Rattus norvegicus [34],0.35 %ID/g
same,Biodistribution,Rattus norvegicus [35],0.1 %ID/g
same,Biodistribution,Rattus norvegicus [36],0.21 %ID/g
same,Biodistribution,Rattus norvegicus [37],0.11 %ID/g
same,Biodistribution,Rattus norvegicus [38],0.07 %ID/g
same,Biodistribution,Rattus norvegicus [39],0.41 %ID/g
same,Biodistribution,Rattus norvegicus [40],0.18 %ID/g

# Reference: ChEMBL document CHEMBL1145212, “Fluorinated diaryl sulfides as serotonin transporter ligands: synthesis, structure-activity relationship study, and in vivo evaluation of fluorine-18-labeled compounds as PET imaging agents” (J Med Chem, 2005)
